This is an account of results in ChEMBL document CHEMBL5576109, “Hydantoin derivative dimers as broad-spectrum antimicrobial agents against ESKAPE pathogens with enhanced killing rate and stability” (RSC Med Chem, 2024).

For assay [1], the system named is Staphylococcus aureus. The experiment in a line: Antibacterial activity against Staphylococcus aureus ATCC 29213 assessed as inhibition of bacterial growth by measuring fold increase in MIC measured after 16 to 18 hrs in presence of KCl by TECAN SPARK microplate reader analysis. As to conditions: time 16-18 hrs. The assay is classed as functional. The procedure, abridged:
(§1)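 Salt/serum stability. Exponential-phase bacteria incubated 16–18 h with compound in medium supplemented with 10 mM NaCl, 10 mM KCl, 10 mM MgCl2, 10% DMEM or 10% FBS. Stability judged from the change in MIC.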

The test system of a further assay is Enterococcus faecalis. The assay is described as follows: Antibacterial activity against Enterococcus faecalis ATCC 29212 assessed as reduction bacterial growth after 16 hrs by TECAN SPARK microplate reader analysis. The assay is classed as functional. The procedure, abridged: (§2)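 Single colony grown overnight in 4 mL TSB at 37 °C, diluted 100-fold and grown to mid-log phase. Compounds 2-fold serially diluted in TSB and mixed 1:1 with bacteria in TSB (1 × 10^6 CFU/mL). Incubated 16 h at 37 °C, then A600 read. MIC taken as the lowest concentration giving complete growth inhibition.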

The next assay has as its system Bacillus subtilis. The assay is described as follows: Antibacterial activity against Bacillus subtilis ATCC 6633 assessed as reduction bacterial growth after 16 hrs by TECAN SPARK microplate reader analysis. It counts as functional. The procedure, abridged:
as §2

Assay [2] relates to Staphylococcus aureus. The assay is described as follows: Antibacterial activity against methicillin-resistant Staphylococcus aureus ATCC 43300 assessed as reduction bacterial growth after 16 hrs by TECAN SPARK microplate reader analysis. It counts as functional. In short, it runs like this: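 Broth microdilution in TSB: single colony grown overnight at 37 °C, diluted 100-fold and grown to mid-log phase. 2-fold serial compound dilutions mixed 1:1 with bacteria at 1 × 10^6 CFU/mL, incubated 16 h at 37 °C, absorbance read at 600 nm. MIC taken as lowest concentration giving complete growth inhibition.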

In assay [3] the test system is Escherichia coli. The assay is described as follows: Induction of morphological changes in Escherichia coli ATCC 25922 assessed as cellular inclusion leakage at 8 time of MIC for 6 hrs by scanning electron microscopy. It counts as functional, organism-based. The procedure, abridged:
(§3)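 Mid-log cells exposed to compound for 6 h at 37 °C alongside untreated controls. Cells pelleted (3000 rpm, 15 min), washed four times in PBS, and fixed with 2.5% glutaraldehyde. Dehydrated through graded ethanol, critical-point dried and gold-coated, then imaged by SEM.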

Assay [4] relates to Staphylococcus aureus. The experiment in a line: Induction of membrane disruption in Staphylococcus aureus ATCC 29213 assessed as increase in red fluorescence at 8 times of MIC for 6 hrs by Hoechst 33342 and propidium iodide staining based confocal microscopic analysis. It counts as functional, organism-based.
Assay [5] relates to Escherichia coli. The experiment in a line: Induction of morphological changes in Escherichia coli ATCC 25922 assessed as cell collapse at 8 time of MIC for 6 hrs by scanning electron microscopy. The assay is classed as functional, organism-based. The procedure, abridged:
as §3

The subject of assay [6] is Staphylococcus aureus. The assay is described as follows: Induction of morphological changes in Staphylococcus aureus ATCC 29213 assessed as cell wrinkled at 8 time of MIC for 6 hrs by scanning electron microscopy. It counts as functional, organism-based. The procedure, abridged: as §3
The subject of assay [7] is Escherichia coli. The assay is described as follows: Antibacterial activity against Escherichia coli ATCC 25922 assessed as inhibition of bacterial growth by measuring fold increase in MIC measured after 16 to 18 hrs in presence of 10% DMEM by TECAN SPARK microplate reader analysis. The assay is classed as functional. The conditions noted are these: time 16-18 hrs. The procedure, abridged:
as §1

In assay [8] the test system is Staphylococcus aureus. The assay is described as follows: Induction of ROS generation in Staphylococcus aureus ATCC 29213 assessed as increase in fluorescence intensity incubated for 30 mins by DCFH-DA staining based analysis. It counts as functional, organism-based. In short, it runs like this:
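Overnight 37 °C cultures washed three times and resuspended in PBS, diluted to OD600 0.1, and mixed with DCFH-DA (5 µM). Treated with a range of compound concentrations for 30 min at 37 °C in the dark. Fluorescence read at Ex 488 / Em 530 nm.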

Values after ≈ are worked out from the molar mass of the structure shown. Active and inactive are the calls of the source.

For the compound `CCCCCCN1C(=O)[C@H](CCCCNC(=N)N)N(Cc2ccc(-c3ccc(CN4C(=O)N(CCCCCC)C(=O)[C@@H]4CCCCNC(=N)N)cc3)cc2)C1=O`, the “fold change (FC)” value in the assay with Staphylococcus aureus [1] and in the assay on Escherichia coli [7] was 1 in each case. The MIC in the assay on Enterococcus faecalis came to 3.91 µg/mL (≈ 5.06 µM); in the assay on Bacillus subtilis, 1.95 µg/mL (≈ 2.52 µM); in the assay with Staphylococcus aureus [2] it was 7.81 µg/mL (≈ 10.1 µM). For the same compound, the outcome in the assay on Escherichia coli [3], in the assay with Staphylococcus aureus [4], with Escherichia coli [5] and in the assay on Staphylococcus aureus [6] was Active. Moreover, the Activity result in the assay on Staphylococcus aureus [8] is “Dose-Dependent Effect”.

One may read the MIC as the smallest concentration in the dilution series that meets the test's criterion for growth inhibition.
